The values below come from ChEMBL document CHEMBL3817776, “Discovery and Structure-Activity Relationships of the Neoseptins: A New Class of Toll-like Receptor-4 (TLR4) Agonists” (J Med Chem, 2016).

Test [1] concerns the target T1, Toll-like receptor 4 (Mus musculus, UniProt Q9QUK6).
T1 sequence (Q9QUK6 whole entry): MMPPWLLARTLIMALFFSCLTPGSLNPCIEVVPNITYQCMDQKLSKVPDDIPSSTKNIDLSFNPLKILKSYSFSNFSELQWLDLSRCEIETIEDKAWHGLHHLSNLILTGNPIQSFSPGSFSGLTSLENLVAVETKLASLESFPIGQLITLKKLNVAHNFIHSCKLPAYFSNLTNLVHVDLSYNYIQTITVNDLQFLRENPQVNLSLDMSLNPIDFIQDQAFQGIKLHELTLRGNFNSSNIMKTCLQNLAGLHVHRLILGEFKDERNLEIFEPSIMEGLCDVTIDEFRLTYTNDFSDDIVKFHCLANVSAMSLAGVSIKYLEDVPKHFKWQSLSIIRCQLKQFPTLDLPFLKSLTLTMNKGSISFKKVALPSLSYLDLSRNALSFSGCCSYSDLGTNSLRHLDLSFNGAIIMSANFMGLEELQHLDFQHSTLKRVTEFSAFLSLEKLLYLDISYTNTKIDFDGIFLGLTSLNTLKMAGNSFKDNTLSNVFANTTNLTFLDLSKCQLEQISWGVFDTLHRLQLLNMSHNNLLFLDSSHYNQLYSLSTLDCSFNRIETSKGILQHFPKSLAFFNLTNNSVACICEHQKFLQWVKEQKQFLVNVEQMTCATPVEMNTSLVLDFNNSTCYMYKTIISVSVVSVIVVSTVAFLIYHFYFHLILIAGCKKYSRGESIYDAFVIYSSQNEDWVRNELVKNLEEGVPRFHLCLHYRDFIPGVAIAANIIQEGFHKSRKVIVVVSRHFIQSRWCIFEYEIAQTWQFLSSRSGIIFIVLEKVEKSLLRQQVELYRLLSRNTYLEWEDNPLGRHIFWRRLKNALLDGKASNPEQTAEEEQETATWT
Put plainly: (§1) Agonist activity at TLR4 in C57BL/6J mouse macrophages assessed as stimulation of TNFalpha release after 4 hrs by ELISA. An outline of the steps: (§2)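 Peritoneal macrophages from wild-type C57BL/6J mice, collected by PBS lavage and cultured in DMEM/10% FBS at 37 °C, 5% CO2. Seeded at 1 × 10^5 cells/well and treated 4 h with compound in DMSO (0.5% final) beside ultra-pure LPS and DMSO controls. Supernatant TNF-α measured by ELISA; mean of triplicates.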
(In general: An ELISA detects its analyte on a solid surface through an enzyme-linked reagent.)

The target in test [2] is T2, Toll-like receptor 4 (Mus musculus) (UniProt Q9QUK6).
T2 sequence (whole entry): T1 sequence (Q9QUK6 whole entry)
Briefly: Agonist activity at TLR4 in C57BL/6J mouse macrophages assessed as stimulation of TNFalpha release at 50 uM after 4 hrs by ELISA. Put shortly:
as §2

Test [3] is filed under the species Mus musculus. Briefly: Agonist activity at TLR4 lps3/lps3 mutant in C57BL/6J mouse macrophages assessed as stimulated release of TNFalpha after 4 hrs by ELISA. An outline of the steps: (§3)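 Macrophages taken from mice carrying disabling germline mutations or knockouts in TLR or signaling-pathway genes. Exposed to compound at 50 µM; TNF-α released into the medium measured by ELISA. Results representative of two independent experiments; error bars SEM.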

Test [4] has as its system Macrophage. Briefly: Induction of TNFalpha release in TLR3 deficient C57BL/6J mouse macrophages at 50 uM after 4 hrs by ELISA. Type of test: functional, cell-based. An outline of the steps:
as §3

Test [5] concerns Macrophage. Put plainly: Induction of TNFalpha release in C57BL/6J mouse macrophages harboring TLR2 ingd/ingd mutant at 50 uM after 4 hrs by ELISA. Type of test: functional, cell-based. Put shortly:
as §3

Test [6] has as its system Mus musculus. Put plainly: Adjuvant activity in C57BL/6J mouse assessed as increase in OVA-specific IgG2a levels at 250 mg/kg, im after 21 days by ELISA. Type of test: functional, organism-based. Put shortly:
(§4)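 C57BL/6 mice, 4 per group, immunized i.m. with 100 µg ovalbumin (endotoxin <1 EU/mg) plus compound in propylene glycol vehicle, or vehicle alone. OVA-specific IgG subclasses in serum titrated by ELISA at day 21. Mean ± SEM.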

Test [7] addresses T2, Toll-like receptor 4 (Mus musculus). The test is described as §1. An outline of the steps: as §2
In test [8] the test system is Macrophage. Briefly: Induction of TNFalpha release in C57BL/6J mouse macrophages harboring TLR6 int/int mutant at 50 uM after 4 hrs by ELISA. Type of test: functional, cell-based. An outline of the steps: as §3
The test system of test [9] is Mus musculus. Briefly: Adjuvant activity in C57BL/6J mouse assessed as increase in OVA-specific IgG3 levels at 250 mg/kg, im after 21 days by ELISA. Type of test: functional, organism-based. An outline of the steps: as §4
The subject of test [10] is Macrophage. Briefly: Induction of TNFalpha release in C57BL/6J mouse macrophages harboring TLR7 rsq1/rsq1 mutant at 50 uM after 4 hrs by ELISA. It is filed as functional, cell-based. Put shortly:
as §3

The target in test [11] is T2, Toll-like receptor 4 (Mus musculus). Briefly: Agonist activity at TLR4 receptor in C57BL/6J mouse macrophages harboring Ikbkg panr2/Y mutant assessed as induction of TNFalpha release at 50 uM after 4 hrs by ELISA. An outline of the steps:
as §3

Test [12] concerns Mus musculus. Briefly: Adjuvant activity in C57BL/6J mouse assessed as increase in OVA-specific IgG2b levels at 250 mg/kg, im after 21 days by ELISA. It is filed as functional, organism-based. Put shortly: as §4
In test [13] the target is T2, Toll-like receptor 4 (Mus musculus). Put plainly: Agonist activity at TLR4 receptor in LY96 deficient C57BL/6J mouse macrophages assessed as induction of TNFalpha release at 50 uM after 4 hrs by ELISA. Put shortly: as §3
In test [14] the test system is Macrophage. Put plainly: Induction of TNFalpha release in C57BL/6J mouse macrophages harboring TLR9 CpG3/CpG3 mutant at 50 uM after 4 hrs by ELISA. It is filed as functional, cell-based. An outline of the steps:
as §3

For test [15], the system named is Macrophage. Put plainly: Induction of TNFalpha release in C57BL/6J mouse macrophages harboring CD14 hdl/hdl mutant at 50 uM after 4 hrs by ELISA. Type of test: functional, cell-based. An outline of the steps: as §3
Test [16] concerns the target T2, Toll-like receptor 4 (Mus musculus). Briefly: Agonist activity at TLR4 receptor in C57BL/6J mouse macrophages harboring Irak4 otiose/otiose mutant assessed as induction of TNFalpha release at 50 uM after 4 hrs by ELISA. Put shortly: as §3
Test [17] shares this target. Put plainly: Agonist activity at TLR4 receptor in C57BL/6J mouse macrophages harboring MYD88 poc/poc mutant assessed as induction of TNFalpha release at 50 uM after 4 hrs by ELISA. An outline of the steps:
as §3

For test [18] the target is unchanged. Briefly: Agonist activity at TLR4 receptor in C57BL/6J mouse macrophages harboring Ticam1 Lps2/Lps2 mutant assessed as induction of TNFalpha release at 50 uM after 4 hrs by ELISA. Put shortly: as §3
The test system of test [19] is Mus musculus. Put plainly: Adjuvant activity in C57BL/6J mouse assessed as increase in OVA-specific IgG1 levels up to 250 mg/kg, im after 21 days by ELISA. It is filed as functional, organism-based. Put shortly:
as §4

Active and inactive are the calls of the source. Unless noted, the rule behind the calls is not given here.

Take `CC(C)(C)OC(=O)[C@H](CCC1CCCCC1)NC(=O)c1ccc(N)c(CCc2ccc(O)cc2)c1`: in test [1], the EC50 – broadly, the concentration at which the effect is half-maximal – was determined as 29.5 µM. Also, the outcome in test [2] was Active.
As for `CC(C)(C)OC(=O)[C@H](CCc1ccccc1)NC(=O)c1ccc(N)c(CCc2ccc(O)cc2)c1`, the result in test [3], in test [11], in [13], in test [16], in test [17] and in test [18] was inactive. Further, the result in test [4], in test [5], in test [6], in [8], in test [9] and in [10] was Active. Besides, the outcome in [12], in [14] and in test [15] was Active. For the same compound, in test [1], the EC50 was 18.5 µM. The Activity result in [7] and in test [19] was “Dose-dependent effect” in each case.
Turning to `Cc1ccc(CC[C@H](NC(=O)c2ccc(N)c(CCc3ccc(O)cc3)c2)C(=O)OC(C)(C)C)cc1`, the EC50 in test [1] was 21.6 µM. Also, the outcome in test [2] was Active.
Taken in the same sequence, the figures for `COc1ccc(CC[C@H](NC(=O)c2ccc(N)c(CCc3ccc(O)cc3)c2)C(=O)OC(C)(C)C)cc1` were 22.2 µM and “Active”.
For `CC(C)(C)OC(=O)[C@H](CCc1ccccc1)NC(=O)c1ccc(N)c(OCCc2ccc(O)cc2)c1`, in test [1], the concentration giving a half-maximal response (EC50) came out at 20.7 µM. The Activity result in test [7] was “Dose-dependent effect”.
For the compound `CC(C)(C)OC(=O)[C@H](CCc1ccc(O)cc1)NC(=O)c1ccc(N)c(CCc2ccc(O)cc2)c1`, the result in [2] was inactive.
The same measure, in the same setting: the result for `CC(C)(C)OC(=O)[C@H](CCCc1ccccc1)NC(=O)c1ccc(N)c(CCc2ccc(O)cc2)c1` reads “inactive”.
